Active and inactive are the calls of the source. The calls are words filed in the database; no cut-off is given here.
These compounds were tested against T1, Topoisomerase I (Bos taurus) (UniProt Q2HPH0) (assay: (§1) Inhibition of calf thymus topoisomerase 1 assessed as suppression of relaxation of supercoiled pBR322 DNA at 100 uM incubated for 0.5 hrs by bromophenol blue and xylene cyanol FF staining based electrophoresis method).
T1 sequence (whole entry): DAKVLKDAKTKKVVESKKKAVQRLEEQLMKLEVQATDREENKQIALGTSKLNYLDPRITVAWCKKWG
Method in brief: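 Calf thymus Topo I with supercoiled pBR322 DNA and 100 μM compound, 37 °C for 0.5 h. Stopped with dye solution (bromophenol blue, xylene cyanol FF, glycerol). 1% agarose, 0.66 h in 1× TAE, then 5 μg mL-1 EB staining 0.5 h and UV imaging. Inhibition judged from supercoiled DNA remaining; camptothecin as control.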

SMILES | inhibition
CCCN(C(=O)c1ccc(C(=O)N(CCC)[C@H]2CC3=CC(=O)O[C@@]34C[C@@H]2N2CCCCC24)cc1)C1CC2=CC(=O)O[C@@]23C[C@@H]1N1CCCC[C@@H]13 (single isomer, unassigned) | Active
CCCN(C(=O)c1ccccc1)[C@H]1CC2=CC(=O)O[C@@]23C[C@@H]1N1CCCC[C@@H]13 | Active
CCCN(C(=O)Cc1ccc(CC(=O)N(CCC)[C@H]2CC3=CC(=O)O[C@@]34C[C@@H]2N2CCCC[C@@H]24)cc1)[C@@H]1CC2=CC(=O)O[C@@]23C[C@@H]1N1CCCC[C@@H]13 | Active
CCCN(C(=O)[C@H]1CCC[C@@H](C(=O)N(CCC)[C@H]2CC3=CC(=O)O[C@@]34C[C@@H]2N2CCCC[C@@H]24)C1)[C@@H]1CC2=CC(=O)O[C@@]23C[C@@H]1N1CCCC[C@@H]13 | Active
CCCN(C(=O)CCCC(=O)N(CCC)[C@H]1CC2=CC(=O)O[C@@]23C[C@@H]1N1CCCC[C@@H]13)[C@@H]1CC2=CC(=O)O[C@@]23C[C@@H]1N1CCCC[C@@H]13 | Active
O=C1C=C2C=C[C@@H]3C[C@@]2(O1)[C@H]1CCCCN31 | Active
CCCN(C(=O)Cc1cccc(CC(=O)N(CCC)[C@H]2CC3=CC(=O)O[C@@]34C[C@@H]2N2CCCCC24)c1)C1CC2=CC(=O)O[C@@]23C[C@@H]1N1CCCCC13 (single isomer, unassigned) | Active
CCCN(C(=O)c1cccc(C(=O)N(CCC)[C@H]2CC3=CC(=O)O[C@@]34C[C@@H]2N2CCCCC24)c1)C1CC2=CC(=O)O[C@@]23C[C@@H]1N1CCCC[C@@H]13 (single isomer, unassigned) | Active
CCCN(C(=O)CCCCC(=O)N(CCC)[C@H]1CC2=CC(=O)O[C@@]23C[C@@H]1N1CCCC[C@@H]13)[C@@H]1CC2=CC(=O)O[C@@]23C[C@@H]1N1CCCC[C@@H]13 | Active
CCCN(C(=O)c1ccccc1C(=O)N(CCC)[C@H]1CC2=CC(=O)O[C@@]23C[C@@H]1N1CCCCC13)C1CC2=CC(=O)O[C@@]23C[C@@H]1N1CCCC[C@@H]13 (single isomer, unassigned) | Active
CC[C@@]1(O)C(=O)OCc2c1cc1n(c2=O)Cc2cc3ccccc3nc2-1 | Active
CCCN(C(=O)Cc1ccccc1CC(=O)N(CCC)[C@H]1CC2=CC(=O)O[C@@]23C[C@@H]1N1CCCC[C@@H]13)[C@@H]1CC2=CC(=O)O[C@@]23C[C@@H]1N1CCCC[C@@H]13 | Active
CCCN(C(=O)[C@H]1CC[C@H](C(=O)N(CCC)[C@H]2CC3=CC(=O)O[C@@]34C[C@@H]2N2CCCC[C@@H]24)CC1)[C@@H]1CC2=CC(=O)O[C@@]23C[C@@H]1N1CCCC[C@@H]13 | Active
CCCN(C(=O)[C@H]1CCCC[C@H]1C(=O)N(CCC)[C@H]1CC2=CC(=O)O[C@@]23C[C@@H]1N1CCCC[C@@H]13)[C@@H]1CC2=CC(=O)O[C@@]23C[C@@H]1N1CCCC[C@@H]13 | Active

Each compound was assayed against T1, Topoisomerase I (Bos taurus) (assay: as §1, with “Potency index, ratio of enzyme inhibition of securinine to enzyme inhibition of test compound for inhibition” for “Inhibition”).

SMILES | Ratio
CCCN(C(=O)c1cccc(C(=O)N(CCC)[C@H]2CC3=CC(=O)O[C@@]34C[C@@H]2N2CCCCC24)c1)C1CC2=CC(=O)O[C@@]23C[C@@H]1N1CCCC[C@@H]13 (single isomer, unassigned) | 3

These compounds were tested against T1, Topoisomerase I (Bos taurus) (assay: Inhibition of calf thymus topoisomerase 1 assessed as reduction in topo1/DNA complex formation at 50 to 400 uM pre-incubated for 0.33 hrs before addition of supercoiled pBR322 DNA substrate by EMSA).
Method in brief: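 BSA added to Topo I buffer, then four units calf thymus Topo I and compound (50, 100, 200 or 400 μM), standing 0.33 h. 0.1 μg pBR322 DNA added, 37 °C for 0.5 h. Electrophoresis at 1 V cm-1, 4 °C, 8 h on 1% gel containing EB; bands under UV.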

SMILES | inhibition
CCCN(C(=O)c1cccc(C(=O)N(CCC)[C@H]2CC3=CC(=O)O[C@@]34C[C@@H]2N2CCCCC24)c1)C1CC2=CC(=O)O[C@@]23C[C@@H]1N1CCCC[C@@H]13 (single isomer, unassigned) | Dose-dependent effect

What follows are compounds tested against T1, Topoisomerase I (Bos taurus) (assay: Inhibition of calf thymus topoisomerase 1 assessed as increase in nicked DNA at 50 uM using supercoiled pBR322 DNA incubated for 0.5 hrs by ethidium bromide staining based DNA-cleavage assay).
Method in brief: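 Reaction: 20 units Topo I, 0.5 μg supercoiled pBR322 DNA, 50 or 100 μM compound in 40 μL Topo I buffer, 37 °C for 0.5 h. Terminated with 1% SDS, proteinase K 0.8 mg mL-1 at 50 °C for 10 min. Electrophoresis 60 V, 25 °C, 0.5 h, EB soak 0.5 μg mL-1, second run 0.5 h. Read-out: nicked versus other band intensities, UV.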

SMILES | inhibition
CCCN(C(=O)c1ccccc1)[C@H]1CC2=CC(=O)O[C@@]23C[C@@H]1N1CCCC[C@@H]13 | inactive
CCCN(C(=O)[C@H]1CCC[C@@H](C(=O)N(CCC)[C@H]2CC3=CC(=O)O[C@@]34C[C@@H]2N2CCCC[C@@H]24)C1)[C@@H]1CC2=CC(=O)O[C@@]23C[C@@H]1N1CCCC[C@@H]13 | inactive
CCCN(C(=O)CCCCC(=O)N(CCC)[C@H]1CC2=CC(=O)O[C@@]23C[C@@H]1N1CCCC[C@@H]13)[C@@H]1CC2=CC(=O)O[C@@]23C[C@@H]1N1CCCC[C@@H]13 | inactive
CC[C@@]1(O)C(=O)OCc2c1cc1n(c2=O)Cc2cc3ccccc3nc2-1 | Active

What follows are compounds tested against T1, Topoisomerase I (Bos taurus) (assay: Inhibition of calf thymus topoisomerase 1 assessed as increase in nicked DNA at 10 uM using supercoiled pBR322 DNA incubated for 0.5 hrs by ethidium bromide staining based DNA-cleavage assay).

SMILES | inhibition
CCCN(C(=O)c1ccccc1)[C@H]1CC2=CC(=O)O[C@@]23C[C@@H]1N1CCCC[C@@H]13 | inactive
CCCN(C(=O)[C@H]1CCC[C@@H](C(=O)N(CCC)[C@H]2CC3=CC(=O)O[C@@]34C[C@@H]2N2CCCC[C@@H]24)C1)[C@@H]1CC2=CC(=O)O[C@@]23C[C@@H]1N1CCCC[C@@H]13 | inactive
CCCN(C(=O)c1cccc(C(=O)N(CCC)[C@H]2CC3=CC(=O)O[C@@]34C[C@@H]2N2CCCCC24)c1)C1CC2=CC(=O)O[C@@]23C[C@@H]1N1CCCC[C@@H]13 (single isomer, unassigned) | Active
CCCN(C(=O)CCCCC(=O)N(CCC)[C@H]1CC2=CC(=O)O[C@@]23C[C@@H]1N1CCCC[C@@H]13)[C@@H]1CC2=CC(=O)O[C@@]23C[C@@H]1N1CCCC[C@@H]13 | inactive
CC[C@@]1(O)C(=O)OCc2c1cc1n(c2=O)Cc2cc3ccccc3nc2-1 | Active

These compounds were tested on DNA topoisomerase I (Bos taurus) (assay: Induction of DNA intercalation assessed as reduction in topoisomerase 1-mediated DNA relaxation at 100 uM using supercoiled pBR322 DNA incubated for 0.5 hrs in presence of calf thymus topoisomerase 1 by electrophoresis method).

SMILES | Activity
CCCN(C(=O)c1ccc(C(=O)N(CCC)[C@H]2CC3=CC(=O)O[C@@]34C[C@@H]2N2CCCCC24)cc1)C1CC2=CC(=O)O[C@@]23C[C@@H]1N1CCCC[C@@H]13 (single isomer, unassigned) | inactive
CCCN(C(=O)Cc1ccc(CC(=O)N(CCC)[C@H]2CC3=CC(=O)O[C@@]34C[C@@H]2N2CCCC[C@@H]24)cc1)[C@@H]1CC2=CC(=O)O[C@@]23C[C@@H]1N1CCCC[C@@H]13 | inactive
CCCN(C(=O)Cc1cccc(CC(=O)N(CCC)[C@H]2CC3=CC(=O)O[C@@]34C[C@@H]2N2CCCCC24)c1)C1CC2=CC(=O)O[C@@]23C[C@@H]1N1CCCCC13 (single isomer, unassigned) | inactive
CCCN(C(=O)c1cccc(C(=O)N(CCC)[C@H]2CC3=CC(=O)O[C@@]34C[C@@H]2N2CCCCC24)c1)C1CC2=CC(=O)O[C@@]23C[C@@H]1N1CCCC[C@@H]13 (single isomer, unassigned) | inactive
CCCN(C(=O)c1ccccc1C(=O)N(CCC)[C@H]1CC2=CC(=O)O[C@@]23C[C@@H]1N1CCCCC13)C1CC2=CC(=O)O[C@@]23C[C@@H]1N1CCCC[C@@H]13 (single isomer, unassigned) | inactive
CCCN(C(=O)Cc1ccccc1CC(=O)N(CCC)[C@H]1CC2=CC(=O)O[C@@]23C[C@@H]1N1CCCC[C@@H]13)[C@@H]1CC2=CC(=O)O[C@@]23C[C@@H]1N1CCCC[C@@H]13 | inactive

Source: ChEMBL document CHEMBL4138059, “Novel bivalent securinine mimetics as topoisomerase I inhibitors” (Medchemcomm, 2017)
